According to ChEMBL document CHEMBL3232795, “Using 'biased-privileged' scaffolds to identify lysine methyltransferase inhibitors” (Bioorg Med Chem, 2014):
The source made the active and inactive calls. No cut-off for these calls is given here.

Tests used:
[1] = molecular target: T1, Histone-lysine N-methyltransferase SETD7 (Homo sapiens) (UniProt Q8WTS6); assay: Inhibition of methyl-transferase activity in GST-tagged recombinant SET7/9 (unknown origin) expressed in Escherichia coli BL21 using H3(1-20)-cys-biotin as substrate at 40 uM preincubated for 5 mins followed by substrate addition by ELISA relative to control
T1 sequence (whole entry): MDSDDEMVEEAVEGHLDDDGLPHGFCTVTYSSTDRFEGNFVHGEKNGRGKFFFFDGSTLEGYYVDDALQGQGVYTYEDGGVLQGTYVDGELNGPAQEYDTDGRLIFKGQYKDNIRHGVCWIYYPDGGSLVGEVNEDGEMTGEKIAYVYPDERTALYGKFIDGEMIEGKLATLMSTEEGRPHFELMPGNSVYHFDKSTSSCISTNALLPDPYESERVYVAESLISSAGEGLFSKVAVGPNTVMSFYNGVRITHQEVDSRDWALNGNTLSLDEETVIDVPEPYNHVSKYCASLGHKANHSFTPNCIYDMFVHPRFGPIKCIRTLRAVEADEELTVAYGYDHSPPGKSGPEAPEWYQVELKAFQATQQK
How it was run: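 GST-fused SET7 (residues 52–366), expressed in bacteria. Enzyme at 2.8 nM with SAM (300 nM) in Tris pH 8.0 buffer (4% DMSO, BSA, EDTA, DTT, Triton X-100) on streptavidin plates, preincubated with compound 5 min at room temperature. Biotinylated H3(1–20)-cys substrate (900 nM) added, 5 min at 30 °C. Stopped with acetate pH 5.0. H3K4me1 detected with antibody, HRP secondary and chemiluminescence; signal given relative to DMSO control.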

[2] = molecular target: T1, Histone-lysine N-methyltransferase SETD7 (Homo sapiens); assay: Inhibition of SET7 (unknown origin)-mediated methylation of histone H3(1-20)cys-biotin at 15 to 50 uM after 5 mins by scintillation proximity assay in presence of [3H]-S-adenosyl-methionine
How it was run: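 SET7 (25 nM) with biotinylated H3(1–20)-cys peptide (900 nM) and compound (2% DMSO final) in Tris pH 8.5 buffer with BSA, EDTA and DTT, 5 min at 30 °C. Started with SAM (2 µM) carrying trace 3H-SAM (0.2 µM), 8 min at 30 °C. Quenched onto streptavidin SPA beads in acetate pH 5.0 with excess cold SAM, then counted. Background-subtracted CPM expressed as percent of DMSO control. Tested twice.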

[3] = molecular target: T2, Histone-lysine N-methyltransferase EHMT2 (Homo sapiens, UniProt Q96KQ7); assay: Inhibition of C-terminal GST-tagged human G9a-mediated-methylation of histone3 expressed in Escherichia coli BL21(DE3) by scintillation proximity assay
T2 sequence (Q96KQ7 whole entry): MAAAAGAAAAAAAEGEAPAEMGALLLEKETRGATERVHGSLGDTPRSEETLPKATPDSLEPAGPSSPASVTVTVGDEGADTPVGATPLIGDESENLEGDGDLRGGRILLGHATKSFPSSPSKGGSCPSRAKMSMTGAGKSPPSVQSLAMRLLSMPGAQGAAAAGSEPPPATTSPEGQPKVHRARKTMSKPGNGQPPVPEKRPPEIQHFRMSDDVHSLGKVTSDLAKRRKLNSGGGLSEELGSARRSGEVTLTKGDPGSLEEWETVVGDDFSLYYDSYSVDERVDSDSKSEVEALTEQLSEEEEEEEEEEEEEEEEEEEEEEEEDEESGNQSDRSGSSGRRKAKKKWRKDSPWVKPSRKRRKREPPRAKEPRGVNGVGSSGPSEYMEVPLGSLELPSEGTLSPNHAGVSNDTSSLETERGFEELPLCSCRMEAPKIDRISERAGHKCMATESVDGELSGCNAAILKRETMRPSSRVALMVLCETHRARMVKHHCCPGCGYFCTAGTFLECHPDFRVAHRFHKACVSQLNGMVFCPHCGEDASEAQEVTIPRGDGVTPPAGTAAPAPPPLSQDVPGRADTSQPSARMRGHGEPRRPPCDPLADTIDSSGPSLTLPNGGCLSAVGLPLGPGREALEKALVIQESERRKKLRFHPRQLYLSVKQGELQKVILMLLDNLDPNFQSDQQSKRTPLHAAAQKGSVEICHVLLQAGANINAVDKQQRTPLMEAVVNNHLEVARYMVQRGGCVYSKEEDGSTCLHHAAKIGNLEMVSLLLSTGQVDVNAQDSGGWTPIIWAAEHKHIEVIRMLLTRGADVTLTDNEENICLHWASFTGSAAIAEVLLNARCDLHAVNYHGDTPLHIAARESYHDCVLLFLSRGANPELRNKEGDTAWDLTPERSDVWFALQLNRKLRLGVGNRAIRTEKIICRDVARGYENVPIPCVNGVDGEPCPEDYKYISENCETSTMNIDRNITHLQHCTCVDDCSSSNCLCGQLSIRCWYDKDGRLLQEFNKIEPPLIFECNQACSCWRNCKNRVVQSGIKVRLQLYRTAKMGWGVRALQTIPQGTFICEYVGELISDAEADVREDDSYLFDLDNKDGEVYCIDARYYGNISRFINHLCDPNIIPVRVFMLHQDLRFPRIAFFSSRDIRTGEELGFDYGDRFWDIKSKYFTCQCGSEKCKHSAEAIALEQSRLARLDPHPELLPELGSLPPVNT

Row | inhibition [1] | inhibition [2] | IC50 [3] | SMILES
1 | Active | Active | 26.4 µM | O=C(O)c1cccc(NCc2cccc(-n3ccc4c(-c5ccc(C(F)(F)F)cc5)cccc43)c2)c1
2 |  | Active |  | O=C(O)c1ccc(S(=O)(=O)Nc2cccc(-n3ccc4c(-c5ccc(C(F)(F)F)cc5)cccc43)c2)cc1
3 |  | Active |  | O=C(O)c1cccc(NCc2ccc(-n3ccc4c(-c5ccc(C(F)(F)F)cc5)ncnc43)s2)c1
4 | Active |  |  | O=C(O)c1cccc(SCc2cccc(-n3ccc4cc(Br)ccc43)c2)c1
5 |  | Active |  | O=[N+]([O-])c1cccc(S(=O)(=O)Nc2cccc(-n3ccc4c(-c5ccc(C(F)(F)F)cc5)cccc43)c2)c1
6 | 50% |  |  | O=C(O)c1cccc(SCc2cccc(-n3ccc4c(-c5ccccc5)cccc43)c2)c1
7 | Active |  |  | O=C(O)c1cccc(NCc2cccc(-n3ccc4c(-c5ccc6ccccc6c5)cccc43)c2)c1
8 | inactive |  |  | O=C(O)c1ccc(-c2cccc3c2ccn3-c2cccc(CNc3cccc(C(=O)O)c3)c2)cc1
9 |  | Active |  | Cc1cc(O)c(C(=O)O)cc1S(=O)(=O)Nc1cccc(-n2ccc3c(-c4ccc(C(F)(F)F)cc4)cccc32)c1
10 |  | Active |  | O=C(O)c1cccc(S(=O)(=O)Nc2cccc(-n3ccc4c(-c5ccc(C(F)(F)F)cc5)cccc43)c2)c1
11 | 12% |  |  | N[C@@H](CCSCc1cccc(-n2ccc3cc(Br)ccc32)c1)C(=O)O
12 |  | Active |  | O=C(O)c1cccc(CNc2cccc(-n3ccc4c(-c5ccc(C(F)(F)F)cc5)ncnc43)c2)c1
13 |  | Active |  | O=C(O)c1ccccc1S(=O)(=O)Nc1cccc(-n2ccc3c(-c4ccc(C(F)(F)F)cc4)cccc32)c1
14 |  | Active |  | CC(=O)Nc1nc(C)c(S(=O)(=O)Nc2cccc(-n3ccc4c(-c5ccc(C(F)(F)F)cc5)cccc43)c2)s1
15 | Active |  |  | O=C(O)CCCSCc1cccc(-n2ccc3cc(Br)ccc32)c1
16 |  | Active |  | O=[N+]([O-])c1ccccc1S(=O)(=O)Nc1cccc(-n2ccc3c(-c4ccc(C(F)(F)F)cc4)cccc32)c1
17 |  | Active |  | O=C(O)c1cccc(NCc2cccc(-n3ccc4cc(-c5ccc(C(F)(F)F)cc5)cnc43)c2)c1
18 |  | Active |  | O=C(O)c1cccc(NCc2cccc(-n3ccc4cc(-c5ccc(C(F)(F)F)cc5)ccc43)c2)c1
19 | Active |  |  | Cc1ccc(-c2cccc3c2ccn3-c2cccc(CNc3cccc(C(=O)O)c3)c2)cc1
20 | Active |  |  | CC(=O)Nc1ccc(-c2cccc3c2ccn3-c2cccc(CNc3cccc(C(=O)O)c3)c2)cc1
21 |  | Active |  | O=C(O)c1cccc(NCc2cccc(-n3ncc4cc(-c5ccc(C(F)(F)F)cc5)ccc43)c2)c1
22 | 50% |  |  | O=C(O)c1cccc(NCc2cccc(-n3ccc4c(-c5ccccc5)cccc43)c2)c1
23 |  | Active |  | O=[N+]([O-])c1ccc(S(=O)(=O)Nc2cccc(-n3ccc4c(-c5ccc(C(F)(F)F)cc5)cccc43)c2)cc1
24 |  | Active |  | O=C(O)c1cccc(NCc2cccc(-n3cnc4c(-c5ccc(C(F)(F)F)cc5)cccc43)c2)c1
25 | Active |  |  | O=C(O)c1cccc(SCc2cccc(-n3ccc4c(Br)cccc43)c2)c1
26 |  | Active |  | CS(=O)(=O)c1ccc(S(=O)(=O)Nc2cccc(-n3ccc4c(-c5ccc(C(F)(F)F)cc5)cccc43)c2)cc1
27 |  | Active |  | O=C(O)c1cccc(NCc2cccc(-n3ccc4c(-c5ccc(C(F)(F)F)cc5)ncnc43)c2)c1
